Data from PubChem BioAssay AID588804 (The Scripps Research Institute Molecular Screening Center, 2011).
Active and inactive are the calls of the source.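 How the source made its calls: active means In either cell panel, a half-cytotoxic dose CC50 of 5 µM or lower marks a compound as cytotoxic; inactive means Both panels show CC50 exceeding 5 µM.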

Assay: Neuro-2A neuroblastoma viability reduction – cell-based, WST-1 absorbance, serum-free and serum media, cytotoxicity control for PME-1 inhibitor project, dose response (AID 588804)
Settings: Neuro-2A viability, 48 h
Summary of the method: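 test system = Neuro-2A murine neuroblastoma cells | read-out basis = % surviving cells and CC50 from three-parameter sigmoidal fit | control set = compound-free cells as high control, no-cell wells as low | detection = colorimetric WST-1 formazan absorbance | incubation = cells grown 36 h before dosing, 48 h compound exposure at 37 °C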

Compound | CC50 (with serum) | CC50 (without serum)
CC[C@@]1(c2ccc(Cl)cc2)C(=O)N(C(=O)OC)N1C(=O)OC | > 10 µM (inactive) | > 10 µM (inactive)
CC[C@@]1(c2ccc(C)cc2)C(=O)N(C(=O)OC(C)C)N1C(=O)OC(C)C | > 10 µM (inactive) | > 10 µM (inactive)
CCCOC(=O)N1C(=O)[C@@](CC)(c2ccc(C)cc2)N1C(=O)OCCC | > 10 µM (inactive) | > 10 µM (inactive)
